target: Serotonin receptor 2a and 2c (5HT2A and 5HT2C) (Rattus norvegicus) (UniProt P08909+P14842); test: Selectivity ratio towards Ki of 5-hydroxytryptamine 2A receptor to 5-hydroxytryptamine 2C receptor; format: protein assay; details: not given
Sequence (P08909 whole entry, looked up): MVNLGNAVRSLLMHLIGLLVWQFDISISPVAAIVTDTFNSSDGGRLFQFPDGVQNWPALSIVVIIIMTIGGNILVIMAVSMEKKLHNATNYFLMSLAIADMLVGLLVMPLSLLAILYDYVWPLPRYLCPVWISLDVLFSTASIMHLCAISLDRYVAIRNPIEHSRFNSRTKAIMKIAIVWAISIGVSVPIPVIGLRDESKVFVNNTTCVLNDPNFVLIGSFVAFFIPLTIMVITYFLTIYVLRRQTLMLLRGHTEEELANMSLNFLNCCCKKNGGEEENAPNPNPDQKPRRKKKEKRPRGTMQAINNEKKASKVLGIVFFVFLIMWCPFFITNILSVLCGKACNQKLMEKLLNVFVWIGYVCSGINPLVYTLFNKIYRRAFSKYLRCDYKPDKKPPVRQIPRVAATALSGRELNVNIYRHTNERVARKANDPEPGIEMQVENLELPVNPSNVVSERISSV
Sequence (P14842 whole entry, looked up): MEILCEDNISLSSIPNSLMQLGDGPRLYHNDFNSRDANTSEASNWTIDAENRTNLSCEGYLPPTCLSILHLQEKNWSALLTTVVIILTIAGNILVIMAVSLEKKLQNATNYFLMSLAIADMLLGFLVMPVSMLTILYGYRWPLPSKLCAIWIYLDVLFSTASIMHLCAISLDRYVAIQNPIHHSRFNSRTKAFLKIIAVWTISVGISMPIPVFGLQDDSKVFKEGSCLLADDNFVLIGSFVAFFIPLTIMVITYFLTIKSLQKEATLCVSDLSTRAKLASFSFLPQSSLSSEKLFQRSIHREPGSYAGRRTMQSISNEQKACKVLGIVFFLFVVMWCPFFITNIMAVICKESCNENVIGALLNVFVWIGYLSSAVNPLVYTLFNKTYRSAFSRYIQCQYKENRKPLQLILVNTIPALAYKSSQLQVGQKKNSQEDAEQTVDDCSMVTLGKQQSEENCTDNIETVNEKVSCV

| Ratio | SMILES |
| --- | --- |
| 2.5 | CCc1c(C)[nH]c2c1C(=O)C(CCN1CCN(c3ccccc3OC)CC1)CC2 (stereo unspecified) |
| 65 | O=C1CC(CN2CCC(C(=O)c3ccc(F)cc3)CC2)Cc2[nH]c3ccccc3c21 (stereo unspecified) |
| 46 | O=C(CCCN1CCN(CCC2CCc3ccccc3C2=O)CC1)c1ccc(F)cc1 (stereo unspecified) |
| 616 | O=C1CC(CN2CCC(C(=O)c3ccc(F)cc3)CC2)Cc2occc21 (stereo unspecified) |
| 44 | O=C1CC(CN2CCC(c3noc4cc(F)ccc34)CC2)Cc2sccc21 (racemic) [listing 1 of 2 here] |
| 33 | O=C(CCCN1CCN(CC2CC(=O)c3ccoc3C2)CC1)c1ccc(F)cc1 (stereo unspecified) |
| 1440 | O=C1CC(CN2CCN(c3ccccc3)CC2)Cc2occc21 (stereo unspecified) |
| 5.5 | COc1ccccc1N1CCN(CC2CC(=O)c3ccccc3C2)CC1 (stereo unspecified) |
| 25 | O=C(CCCCN1CCN(CC2CC(=O)c3ccoc3C2)CC1)c1ccc(F)cc1 (stereo unspecified) |
| 1.9 | COc1ccccc1N1CCN(CC2CC(=O)c3c([nH]c4ccccc34)C2)CC1 (stereo unspecified) |

target: T1, 5-hydroxytryptamine receptor 2A (Rattus norvegicus, UniProt P14842); test: Negative log concentration of antagonist on 5-hydroxytryptamine 2A receptor in rat thoracic aorta; format: functional, tissue-based; details: read-out: pA2 (converted)
T1 sequence (P14842 whole entry): as the sequence (P14842 whole entry, looked up) above

| Kb [nM] | SMILES |
| --- | --- |
| 617 | COc1ccccc1N1CCN(CC2CC(=O)c3ccccc32)CC1 (stereo unspecified) |
| 63.1 | O=C(CCCN1CCN(CC2CC(=O)c3ccccc32)CC1)c1ccc(F)cc1 (stereo unspecified) |
| 0.135 | O=C1c2ccsc2CCC1CCN1CCC(c2noc3cc(F)ccc23)CC1 (stereo unspecified) |
| 7.59 | O=C(c1ccc(F)cc1)C1CCN(CCC2Cc3ccccc3C2=O)CC1 (stereo unspecified) |
| 0.955 | O=C(c1ccc(F)cc1)C1CCN(CCC2CCc3sccc3C2=O)CC1 (stereo unspecified) |
| 178 | O=C(c1ccc(F)cc1)C1CCN(CCC2CCCc3ccccc3C2=O)CC1 (stereo unspecified) |
| 112 | COc1ccccc1N1CCN(CCC2CCc3sccc3C2=O)CC1 (stereo unspecified) |
| 0.741 | O=C1CC(CN2CCC(c3noc4cc(F)ccc34)CC2)Cc2sccc21 (racemic) [listing 2 of 2 here] |
| 7.41 | O=C1CC(CN2CCC(C(=O)c3ccc(F)cc3)CC2)c2ccccc21 (stereo unspecified) |
| 44.7 | O=C(CCCN1CCN(CCC2CCc3ccccc3C2=O)CC1)c1ccc(F)cc1 (stereo unspecified) |
| 52.5 | O=C1CC(CN2CCC(C(=O)c3ccc(F)cc3)CC2)Cc2occc21 (stereo unspecified) |
| 1260 | COc1ccccc1N1CCN(CC2CC(=O)c3ccsc3C2)CC1 (stereo unspecified) |
| 15.1 | O=C1CC(CN2CCC(C(=O)c3ccc(F)cc3)CC2)Cc2sccc21 (stereo unspecified) |
| 16.2 | O=C(CCCN1CCN(CC2CC(=O)c3ccsc3C2)CC1)c1ccc(F)cc1 (stereo unspecified) |
| 148 | O=C(CCCN1CCN(CCC2CCc3sccc3C2=O)CC1)c1ccc(F)cc1 (stereo unspecified) |
| 331 | COc1ccccc1N1CCN(CC2CC(=O)c3ccccc3C2)CC1 (stereo unspecified) |
| 1.2 | O=C(c1ccc(F)cc1)C1CCN(CCC2Cc3sccc3C2=O)CC1 (stereo unspecified) |
| 13.8 | O=C1CC(CN2CCC(C(=O)c3ccc(F)cc3)CC2)Cc2ccccc21 (stereo unspecified) |
| 23.4 | O=C(CCCN1CCN(CCC2Cc3sccc3C2=O)CC1)c1ccc(F)cc1 (stereo unspecified) |

target: T1, 5-hydroxytryptamine receptor 2A; test: Negative log concentration of antagonistic compound was determined on 5-hydroxytryptamine 2A receptor of Rat thoracic aorta; format: functional, tissue-based; details: read-out: pA2 (converted)
Method in brief: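 Denuded thoracic aorta rings (4 mm) from male Sprague–Dawley rats (250–350 g), 2 g tension in Krebs organ bath; isometric contraction. Sensitized with 10 μM 5-HT, then cumulative 5-HT curves (30 nM–100 μM) alternating with 60 min equilibration; two matching control runs, then antagonist added 20 min before end of equilibration. Single-concentration method: […].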

| Kb [nM] | SMILES |
| --- | --- |
| 31.6 | CCc1c(C)[nH]c2c1C(=O)C(CCN1CCN(c3ccccc3OC)CC1)CC2 (stereo unspecified) |

target: 5-hydroxytryptamine receptor 2C (Bos taurus); test: Inhibitory constant was determined on 5-hydroxytryptamine 2C receptor of Bovine choroid plexus; details: not given

| Log Ki | SMILES |
| --- | --- |
| -6.69 | O=C1CC(CN2CCC(c3noc4cc(F)ccc34)CC2)Cc2sccc21 (racemic) [listing 2 of 2 here] |
